Experimental data of several laboratories.
Target: Phosphatidylinositol 3-kinase C2 domain-containing subunit gamma (PIK3C2G, Homo sapiens, UniProt O75747)
Residues used in one study (O75747 1-1486): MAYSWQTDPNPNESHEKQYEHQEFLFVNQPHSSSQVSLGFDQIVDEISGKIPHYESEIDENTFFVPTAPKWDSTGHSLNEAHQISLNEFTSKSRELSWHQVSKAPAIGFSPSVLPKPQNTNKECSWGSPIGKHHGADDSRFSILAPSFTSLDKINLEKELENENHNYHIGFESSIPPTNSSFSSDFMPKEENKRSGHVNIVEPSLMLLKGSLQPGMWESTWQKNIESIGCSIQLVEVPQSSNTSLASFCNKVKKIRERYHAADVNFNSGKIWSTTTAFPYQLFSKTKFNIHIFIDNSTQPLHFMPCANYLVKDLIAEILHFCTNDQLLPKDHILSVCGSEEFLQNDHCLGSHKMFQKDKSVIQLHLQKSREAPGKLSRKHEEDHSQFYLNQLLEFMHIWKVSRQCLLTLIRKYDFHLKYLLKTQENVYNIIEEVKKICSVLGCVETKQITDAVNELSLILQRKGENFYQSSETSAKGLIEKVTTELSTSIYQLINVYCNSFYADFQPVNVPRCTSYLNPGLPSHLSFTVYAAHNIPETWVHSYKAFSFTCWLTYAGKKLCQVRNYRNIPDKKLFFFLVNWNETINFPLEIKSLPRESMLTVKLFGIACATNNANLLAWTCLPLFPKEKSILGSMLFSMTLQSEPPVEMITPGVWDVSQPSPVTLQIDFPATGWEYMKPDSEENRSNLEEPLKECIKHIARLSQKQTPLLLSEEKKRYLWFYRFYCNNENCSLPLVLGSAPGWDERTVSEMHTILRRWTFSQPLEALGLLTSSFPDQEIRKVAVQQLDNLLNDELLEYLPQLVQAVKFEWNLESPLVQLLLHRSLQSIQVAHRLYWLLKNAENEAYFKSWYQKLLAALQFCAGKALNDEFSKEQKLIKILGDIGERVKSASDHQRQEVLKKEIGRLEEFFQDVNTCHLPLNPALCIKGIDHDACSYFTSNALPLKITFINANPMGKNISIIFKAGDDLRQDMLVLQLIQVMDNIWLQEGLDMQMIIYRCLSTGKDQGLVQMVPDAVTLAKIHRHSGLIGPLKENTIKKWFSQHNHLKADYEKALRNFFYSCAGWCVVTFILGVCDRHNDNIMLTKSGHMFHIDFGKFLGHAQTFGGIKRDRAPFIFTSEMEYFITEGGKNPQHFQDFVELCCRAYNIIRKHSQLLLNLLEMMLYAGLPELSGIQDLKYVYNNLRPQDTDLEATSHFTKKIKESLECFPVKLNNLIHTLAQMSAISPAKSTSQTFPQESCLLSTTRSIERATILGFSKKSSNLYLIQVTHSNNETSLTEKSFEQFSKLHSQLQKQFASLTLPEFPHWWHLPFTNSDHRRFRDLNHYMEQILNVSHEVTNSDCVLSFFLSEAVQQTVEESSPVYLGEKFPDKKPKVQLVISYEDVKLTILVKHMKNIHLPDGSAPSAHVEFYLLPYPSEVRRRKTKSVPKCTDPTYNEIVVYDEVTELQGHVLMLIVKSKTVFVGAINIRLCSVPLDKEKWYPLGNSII

Compound | observed | method | tested at | remaining binding
CN(C)c1nccc(-c2cnn3ncccc23)n1 | binding | – | 1 µM | 100%
COc1cnc(Nc2cccc(S(N)(=O)=O)c2)nc1N1CCN(c2ccccc2)C(=O)C1 | binding | competition with immobilised ligand | 1 µM | 54%
COc1ncc2cc3ccccc3nc2c1C#N | cell-free assay | competition with immobilised ligand | 5 µM | 84%
C[C@@H](c1cccc(C#N)c1)n1cc(Cl)cc(C(N)=O)c1=N | cell-free assay | competition with immobilised ligand | 1 µM | 84%
CCN1CCN(Cc2ccc(C(=O)Nc3ccc(C)c(Oc4ccc5c(c4)CC(=O)N5)c3)cc2C(F)(F)F)CC1 | binding | competition with immobilised ligand | 1 µM | 100%
O=C(c1ccc(Nc2nccc(-c3cc4ccccc4s3)n2)cc1)N1CCC(N2CCCC2)CC1 | binding | competition with immobilised ligand | 1 µM | 100%
CCS(=O)(=O)c1cc2cc(C[C@](O)(CC(C)(C)c3ccc(F)cc3C(N)=O)C(F)(F)F)[nH]c2cn1 | cell-free assay | competition with immobilised ligand | 1 µM | 100%
O=C(c1ccc(Nc2ncc(Cl)c(-c3ccc(Cl)s3)n2)cc1)N1CCC(N2CCCC2)CC1 | binding | competition with immobilised ligand | 1 µM | 100%
Nc1ncc2c(n1)-c1c([nH]c3ccc(C#CC4CC4)cc13)CCCC2 | binding | competition with immobilised ligand | 1 µM | 92%
CNC(=O)c1ccc(Nc2ncc(C(F)(F)F)c(NCc3nccnc3N(C)S(C)(=O)=O)n2)cc1 | cell-free assay | competition with immobilised ligand | 0.1 µM | 92%
CN(C)c1ncc(F)c(-c2cnn3ncccc23)n1 | binding | – | 1 µM | 56%
Cc1nc(C2CCN(C(=O)c3ccc(OC(F)(F)F)cc3N)CC2)c2ncc(N3CCN(C)CC3)cc2n1 | cell-free assay | competition with immobilised ligand | 1 µM | 100%
N[C@@H]1CCN(c2nccc(-c3cnn4ncccc34)n2)C1 | binding | – | 1 µM | 100%
O=C(Nc1c[nH]nc1C(=O)NC1CCNCC1)c1cc(F)cc(F)c1 | binding | competition with immobilised ligand | 1 µM | 100%
CN(C)c1nccc(-c2cnc3ncccn23)n1 | binding | – | 1 µM | 51%
COc1ccc2c(O[C@@H]3C[C@H]4C(=O)N[C@]5(C(=O)O)CC5/C=C\CCCCC[C@H](NC(=O)OC5CCCC5)C(=O)N4C3)cc(-c3csc(NC(=O)C(C)C)n3)nc2c1C (stereo partly drawn) | cell-free assay | competition with immobilised ligand | 1 µM | 86%
O=C(NCCCN1CCOCC1)c1ccc(Nc2nccc(-c3cc4ccccc4s3)n2)cc1 | binding | competition with immobilised ligand | 1 µM | 68%
COc1cnc(Nc2cccc(S(N)(=O)=O)c2)nc1N1CCN(c2ccccc2)CC1 | binding | competition with immobilised ligand | 1 µM | 79%
C=CC(=O)N1CCC(C(=O)NCC(=O)N2CCN(c3nc(-c4cnc(N)nc4C(F)F)nc(N4CCOCC4)n3)CC2)CC1 | binding | competition with immobilised ligand | 1 µM | 16%
CN(CCCC(F)(F)F)c1nccc(-c2cnn3ncccc23)n1 | binding | – | 1 µM | 100%
CC(=O)N1CCC(c2ccc(C(=O)NC3=NCCN3)cc2C(F)(F)F)CC1 | cell-free assay | competition with immobilised ligand | 1 µM | 85%
